CAL PDZ FP-1 = untagged CAL PDZ binding inhibitors, primary screen, biochemical, fluorescence polarization, HTS | Golgi-associated PDZ and coiled-coil motif-containing protein (Homo sapiens), Q9HD26 | purified CAL PDZ, TMR-peptide fluorescence polarization, 1 h | inhibition, % at 24.9 µM | 0.92% of 300,000 active;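 active = mean inhibition of at least 30% with at least half of replicates also reaching 30%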
Arrestin-AP2 inh = inhibitors of beta-arrestin/AP2 binding, primary screen, biochemical, GPCR trafficking, flow cytometry; inhibition, % at 10 µM; AID 504490, 2011; beta-arrestin 1 C-terminal peptide binding to AP2 beta2-adaptin appendage (human); 0.31% of 340,000 active; FITC-arrestin peptide / GST-AP2 beads; AP2 beta2 appendage carries R879A mutation;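 active = inhibition above a set limit, near 3 SD of compounds lacking own fluorescence, cut at about 54% in these data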
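Material – GST-tagged AP2 beta2-adaptin appendage (R879A) on 4 µm glutathione beads · Probe or stimulus – fluorescein-tagged arrestin peptide at 50 nM final · Timing – 12 min plus 1 h, RT · Detection – bead flow cytometry, FITC channel · Read-out basis – inhibition as reduced fluorescein signal on beads, percent · Medium – PBS plus Tween 20 (0.05%) and BSA (0.1%)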
CAL PDZ FP-2 = CAL PDZ peptide-binding inhibitors, primary screen, biochemical, fluorescence polarization, Cer-tagged CAL PDZ, HTS | purified CAL PDZ, TMR-peptide fluorescence polarization, 1 h | 0.02% of 330,000 active | AID 504414, 2011 | Golgi-associated PDZ and coiled-coil motif-containing protein (Homo sapiens), Q9HD26 | inhibition, % at 20 µM;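 active = highest replicate inhibition of at least 40%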
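Material: tagged CAL PDZ domain; buffer or medium: 25 mM sodium phosphate pH 7.4, 150 mM NaCl, TCEP, IgG, Thesit; compound dosing: single point, 20 µM; schedule: 1 h incubation at room temperature before polarization reading; measured by: FP readout, S and P plane fluorescence; read-out basis: percent inhibition from loss of millipolarization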
Tn6 DDE FP = inhibitors of Tn6 peptide binding to fibrin DD(E), primary screen, biochemical, fluorescence polarization, human fibrin, Tn6 probe. 0.21% of 370,000 active. inhibition, % at 8.3 µM. Fibrin DD(E) TRITC-Tn6 fluorescence polarization displacement. Fibrinogen beta chain (Homo sapiens), P02675;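 active = inhibition above a per-campaign cutoff: mean of compounds within control limits plus 3 SD, cut at about 15% in these data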
Target sequence (P02675 whole entry, looked up): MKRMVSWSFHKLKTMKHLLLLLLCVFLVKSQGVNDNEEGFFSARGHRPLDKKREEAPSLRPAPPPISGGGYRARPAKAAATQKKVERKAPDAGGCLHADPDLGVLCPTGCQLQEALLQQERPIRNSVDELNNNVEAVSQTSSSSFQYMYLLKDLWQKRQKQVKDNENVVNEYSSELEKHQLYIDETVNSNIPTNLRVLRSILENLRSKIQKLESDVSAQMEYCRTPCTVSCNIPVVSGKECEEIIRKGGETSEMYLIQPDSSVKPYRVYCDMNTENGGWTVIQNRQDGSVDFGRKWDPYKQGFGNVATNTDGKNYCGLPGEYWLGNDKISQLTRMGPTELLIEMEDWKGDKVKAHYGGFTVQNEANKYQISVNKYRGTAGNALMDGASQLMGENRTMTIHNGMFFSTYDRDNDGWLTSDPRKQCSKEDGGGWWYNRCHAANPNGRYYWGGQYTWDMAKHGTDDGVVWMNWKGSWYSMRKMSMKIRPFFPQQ
Tn7 DDE FP = inhibitors of Tn7 peptide binding to fibrin DD(E), primary screen, biochemical, fluorescence polarization, human fibrin, Tn7 probe; 0.13% of 370,000 active; inhibition, % at 8.3 µM; FP displacement of FITC-Tn7 peptide from fibrin DD(E); 0% = median of compound wells per plate; Fibrinogen beta chain (Homo sapiens), P02675;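 active = inhibition above the mean of compounds falling within the control limits plus 3 SD of them, cut at about 14% in these data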
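System: human fibrin DD(E); quantity: Fibrin-DD(E) at 2 µM final; also added: fluorescent Tn7 probe at 0.1 µM; compound dosing: single nominal test concentration of 8.3 µM per compound; schedule: 10 min preincubation, 3 h with tracer, room temperature; detection: fluorescence polarization of the labelled Tn7 tracer; repeats: one replicate per compound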
Arr AP2 CP1 = inhibitors of arrestin peptide binding to AP2, confirmation, biochemical, cherry pick 1, flow cytometry beads; inhibition, % at 10 µM; 2% of 1,300 active; shares compounds with Arrestin-AP2 inh; GST-AP2 beads, FITC arrestin peptide binding; GST-fused beta2-adaptin appendage, R879A mutant; AID 504908, 2011;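 active = inhibition above a set limit, roughly 3 SD of non-fluorescent compound noise, cut at about 38% in these data; inactive = inhibition at or below that limit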;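 note: loss of bead fluorescence from 50 nM FITC arrestin peptide bound to appendage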
GST-FITC bead = GST-fluorescein capture on glutathione beads, confirmation, artefact control for arrestin-AP2 inhibitor project, biochemical, cherry pick 1, flow cytometry | shares compounds with Arrestin-AP2 inh | GST-fluorescein binding to GSH beads, fluorescence, counter-screen | inhibition, % at 10 µM | 2% of 1,300 active;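 active = inhibition above 50%, about 3 SD of the inhibition seen with non-fluorescent compounds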;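 note: fluorescein maleimide labelled GST captured on 4 micron glutathione beads; higher means more loss of bead fluorescence from quenching or blocked binding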
Hits are given with their value; 0 = inactive; - = not tested or not shown. Only some compounds are listed: those with a hit (about 1.4% of all), similar ones and a draw of the others.

SMILES	CAL PDZ FP-1	Arrestin-AP2 inh	CAL PDZ FP-2	Tn6 DDE FP	Tn7 DDE FP	Arr AP2 CP1	GST-FITC bead
CCn1c(SCC(=O)Nc2ccc(S(=O)(=O)Nc3cc(C)nc(C)n3)cc2)nc2sc(C)c(C)c2c1=O	-	-	-	0	0	-	-
O=C(CN1c2ccccc2S(=O)(=O)c2ccccc21)NCc1ccccc1	0	64	0	0	0	0	0
Cc1ccc(C(=O)n2ccc3ccc(-c4ccc5ccn(Cc6ccccc6)c5c4)cc32)cc1	-	-	-	0	0	-	-
COc1cc(C(=O)OCCNC(=O)c2cccnc2)cc(OC)c1OC	0	58	0	0	0	0	0
C=CCN1[C@H](Cc2ccccc2)COc2cc(F)ccc2S1(=O)=O	-	-	-	0	0	-	-
CC(=O)Nc1ccc(SCC(=O)Nc2sccc2C#N)cc1	0	0	0	0	0	-	-
Cc1ccc(NS(=O)(=O)c2cccc(C(=O)N3CCCC(C)C3)c2)cc1 (stereo not given)	0	58.0	0	0	0	0	0
CCn1cc(/C=C(\NC(=O)c2ccccc2)C(=O)N2CCOCC2)c2ccccc21	0	55.3	0	0	0	0	0
Cc1ccc(NC(=O)Cn2ncn3c(cc4ccccc43)c2=O)cc1F	-	66.2	0	0	0	0	0
COc1ccccc1C(=O)NC(=O)COC(=O)c1nc2nc(C)cc(C)n2n1	0	60	0	0	0	0	0
CCOc1ccc(NC(=O)CN(C)C(=O)c2ccc3[nH]c4c(c3c2)CC(C)CC4)cc1OCC (stereo not given)	0	0	0	0	0	-	-
Cc1ccc(C(=O)CCC(=O)N2CCN(c3ccc(F)cc3)CC2)cc1	0	0	0	0	0	-	-
COc1ccccc1OCC(=O)N1CCCC(Nc2cccc(F)c2)C1 (stereo not given)	-	0	0	0	0	-	-
Cc1ccc(CNC(=O)CCS(=O)(=O)c2ccc(C)cc2)cc1	0	70	0	0	0	0	0
CC(C)C(c1nnnn1C1CCCCC1)N1CCc2ccccc21 (stereo not given)	0	0	0	0	0	-	-
Brc1ccc(C2=Nn3c(nnc3-c3cccnc3)SC2)s1	0	0	0	-	-	-	-
O=C1NC(=O)C2(N1)c1ccccc1-c1ccccc12	0	0	0	0	0	-	-
O=C1C(Cl)=C(N2CCCCC2)C(=O)C(Cl)=C1c1cnc(N2CCCCC2)s1	0	98.1	0	-	-	67.6	0
O=C(Nc1ccc(F)cc1)Nc1c(-c2ccc(C(F)(F)F)cc2)nc2ncccn12	-	-	-	0	0	-	-
O=C(CCn1c(=S)[nH]c2ccccc2c1=O)Nc1ccc(F)cc1	0	74.4	0	0	0	0	83.8
COc1cccc(NC(=O)N2CC[C@@H]3[C@H]2c2cc(-c4cccc(C#N)c4)ccc2N(C)[C@@H]3CO)c1	-	-	-	0	0	-	-
CCOC(=O)CC[C@@]1(C(=O)OCC)C[C@@H](CC(=O)NCCc2ccccc2OC)C(=O)N2CCCC=C21	-	-	-	0	0	-	-
O=C(NC1CCCc2c1cnn2-c1ccc(F)cc1F)c1cccs1 (stereo not given)	-	-	-	0	0	-	-
CC(C)Oc1ccc(CCNC(=O)C2CCC(=O)N(Cc3cccc(F)c3)C2)cc1 (stereo not given)	0	0	0	0	0	0	0
CC(=O)c1cccc(OCC(=O)N2CCCc3ccccc32)c1	-	0	0	0	0	-	-
SMILES	CAL PDZ FP-1	Arrestin-AP2 inh	CAL PDZ FP-2	Tn6 DDE FP	Tn7 DDE FP	Arr AP2 CP1	GST-FITC bead
Clc1ccc(C2Nc3cccc4cccc(c34)N2)cc1Cl	0	0	0	0	0	-	-
O=[N+]([O-])c1ccc(CN2CCN(c3ccc4ccccc4n3)CC2)cc1	0	54	0	0	0	0	0
O=c1[nH]c(CO)nc2c1oc1ccccc12	0	73	0	0	0	0	0
CC(C)CCn1cnc2c(sc3nc4c(cc32)CSC(C)(C)C4)c1=O	0	104.5	0	0	0	0	0
COc1ccccc1NS(=O)(=O)c1cccc(C(=O)N2CCCCCC2)c1	0	55.0	0	0	0	0	0
O=C1C2C3C=CC(c4ccccc4)(C2C(=O)N1c1cccc(Cl)c1)C1C(=O)N(c2cccc(Cl)c2)C(=O)C31 (stereo not given)	0	60.5	0	0	0	0	0
Cn1ccnc1SCc1cn2ccccc2n1	0	83.0	0	0	0	0	0
CCOC(=O)[C@@]12CCCC3=C1N(CCC3)C(=O)[C@H]2CC(=O)N1CCN(C(=O)C2CC2)CC1	-	-	-	0	0	-	-
Cc1ccc(SCC(=O)OCC(=O)NCCNC(=O)COC(=O)CSc2ccc(C)c(C)c2)cc1C	0	68.1	0	0	0	0	0
O=C(Oc1cccc(C(=S)N2CCCCC2)c1)c1ccccc1	-	56.0	0	0	0	0	0
CC(=O)Nc1cccc(NC(=O)C2CC(=O)N(C3CCCCC3)C2)c1 (stereo not given)	0	60.9	0	0	0	0	0
CC(C)CNC(=O)c1ccccc1-c1ccccc1C(=O)O	0	0	0	0	0	-	-
Cc1cnc(C(=O)Nc2ccc(OC(F)(F)F)cc2)cn1	0	55.3	0	0	0	0	0
O=[N+]([O-])c1cnc2ccccc2c1Sc1ccccc1	-	-	-	0	0	-	-
COc1ccc(OC)c(NC(=O)c2cc3c(Cl)nc4ccccc4c3s2)c1	0	104.4	0	0	0	0	0
CCN(CC)c1ccc(/C=N/NC(=O)Cc2cccs2)c(O)c1	0	60.9	0	0	0	0	0
O=C1CC(Nc2ccc(N3CCOCC3)cc2)C(=O)N1c1ccccc1 (stereo not given)	0	0	0	-	-	-	-
CCc1c(C)nc2ncnn2c1NCc1cccs1	0	0	0	0	0	-	-
CCN(CC(=O)NC1CCCC1)S(=O)(=O)c1ccc(C)cc1	0	0	0	0	0	-	-
CC1C(c2ccccc2)=[N+]([O-])C2(CCCCC2)N1O (stereo not given)	0	73.6	0	0	0	0	0

From PubChem BioAssay
